Assay in all cases: Susceptibility testing
Assay type in all cases: cell-based

The subject of assay [1] is Escherichia coli (CTX-M-14) ESBL producer. Particulars: read-out: Minimum inhibitory concentrations (MICs; μg/mL) Escherichia coli (CTX-M-14). The method, boiled down:
(§1)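 Broth susceptibility testing of clinical isolates resistant to third-generation cephalosporins, run and read per CLSI guidelines. […] Compounds were dissolved in DMSO and diluted into Mueller Hinton medium, with DMSO kept below 5%. Values are the average of three independent experiments.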

Assay [2] has as its system Enterobacter cloacae (AmpC overproducer). Particulars: read-out: Minimum inhibitory concentrations (MICs; μg/mL) Enterobacter cloacae. The method, boiled down: as §1
The subject of assay [3] is Escherichia coli (TEM-3) ESBL producer. Particulars: read-out: Minimum inhibitory concentrations (MICs; μg/mL) Escherichia coli (TEM-3). In a few lines:
as §1

For assay [4], the system named is Citrobacter freundii (AmpC overproducer). Particulars: read-out: Minimum inhibitory concentrations (MICs; μg/mL) Citrobacter freundii. In a few lines: as §1

≈ marks a conversion by molar mass, not a printed value.

With `CO/N=C(\C(=O)N[C@@H]1C(=O)N2C(C(=O)O)=C(COC(C)=O)CS[C@H]12)c1csc(N)n1` [Cefotaxime, cefotaxime], the MIC in assay [1] came to 256 µg/mL (≈ 562 µM); in assay [2] it was 64 µg/mL (≈ 141 µM); in assay [3] it was 8 µg/mL (≈ 17.6 µM); in assay [4], 16 µg/mL (≈ 35.1 µM).

Source of the values: article PMC4232467 (Nature chemical biology, 2014).
